A short description of data set [1]: folding enthalpy; higher = less favourable; fluorescence melt of hairpins on a sequencing array, two-state fit. Conditions: sodium 0.088 M. The procedure, abridged: (§1)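 With Cy3 and quencher oligos annealed, library hairpins on a sequenced MiSeq flow cell were imaged for Cy3 fluorescence in 50 mM Na-HEPES pH 8.0, 25 mM NaCl, in 2.5 °C steps up to 60 °C. Melting temperature and folding enthalpy were derived from bootstrapped two-state fits of signals normalised to pre-quench Cy3 and to control constructs. Four replicates were combined by inverse variance, with fitted temperatures raised by 9.35 °C to match UV melts.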

Data set [2] can be described thus: melting temperature; fluorescence melt of hairpins on a sequencing array, two-state fit, raised by 9.35 °C to match UV melts. Conditions: sodium 0.088 M. The procedure, abridged:
as §1

37 sequences from the array DNA melting data of Ke et al. (doi:10.1101/2024.01.08.574731) can be followed below.

On to GATCTTGGAAACAAGACC (.(((((....))))).), for which, in data set [1], the folding enthalpy was -17.4 kcal/mol. Also, the Tm in data set [2] came to 35.2 °C.
The matching figures for GATCTTGGAAACAAGGTC ((.((((....)))).)): -33.9 kcal/mol and 44.2 °C.
The matching figures for GATCTTGGAAACGAGATC (((((.(....).))))): -36.7 kcal/mol and 44.2 °C.
The matching figures for GATCTTGGATAAGATC ((((((....)))))): -30.6 kcal/mol and 49.4 °C.
Regarding GATCTTGGCAAAGATC ((((((....)))))), in data set [1], the folding enthalpy was -38.9 kcal/mol. Moreover, the Tm in data set [2] was 53.2 °C.
Consider GATCTTGGCAAGATC ((((((...)))))), for which the folding enthalpy in data set [1] was -46.1 kcal/mol. Also, the Tm in data set [2] is 48.2 °C.
The matching figures for GATCTTGTAAAAGATC ((((((....)))))): -41.1 kcal/mol and 52.8 °C.
On to GATCTTGTAGAAGATC ((((((....)))))), for which the folding enthalpy in data set [1] was -27.5 kcal/mol. Moreover, the Tm in data set [2] worked out at 46.4 °C.
The matching figures for GATCTTGTCAAGATC ((((((...)))))): -34.2 kcal/mol and 47.4 °C.
The matching figures for GATCTTGTCCAAGATC ((((((....)))))): -34.2 kcal/mol and 50.1 °C.
The matching figures for GATCTTGTGTAAGATC ((((((....)))))): -34.6 kcal/mol and 43.6 °C.
For GATCTTGTTTAAGATC ((((((....)))))), in data set [1], the folding enthalpy is -32.1 kcal/mol. Besides, the Tm in data set [2] worked out at 45.8 °C.
For the sequence GATCTTTAAAAAGATC ((((((....)))))), the folding enthalpy in data set [1] is -34.8 kcal/mol. In addition, in data set [2], the Tm came to 40.5 °C.
The matching figures for GATCTTTAGAAGATC ((((((...)))))): -24.7 kcal/mol and 38.7 °C.
The matching figures for GATCTTTATAAGATC ((((((...)))))): -33.3 kcal/mol and 44 °C.
In the case of GATCTTTATCAAGATC ((((((....)))))), the folding enthalpy in data set [1] was -29.4 kcal/mol. Besides, the Tm in data set [2] is 39.3 °C.
As to GATCTTTCAAAAGATC ((((((....)))))), the folding enthalpy in data set [1] was -32.2 kcal/mol. Also, the Tm in data set [2] is 42.2 °C.
For GATCTTTCCAAGATC ((((((...)))))), the folding enthalpy in data set [1] was -37.1 kcal/mol. For the same sequence, in data set [2], the Tm was determined as 47.7 °C.
The matching figures for GATCTTTCCTAAGATC ((((((....)))))): -34.2 kcal/mol and 45.1 °C.
Consider GATCTTTCGAAGATC ((((((...)))))), for which, in data set [1], the folding enthalpy was -28.7 kcal/mol. Also, the Tm in data set [2] turned out to be 40.7 °C.
The matching figures for GATCTTTCTAAAGATC ((((((....)))))): -37.7 kcal/mol and 47.3 °C.
The matching figures for GATCTTTCTGAAGATC ((((((....)))))): -36 kcal/mol and 45.2 °C.
As for GATCTTTGCAAAGATC ((((((....)))))), the folding enthalpy in data set [1] is -57.2 kcal/mol. In addition, the Tm in data set [2] came out at 50.9 °C.
As to GATCTTTGCCAAGATC ((((((....)))))), the folding enthalpy in data set [1] is -29.7 kcal/mol. Also, the Tm in data set [2] was 42.5 °C.
With GATCTTTGCGAAGATC ((((((....)))))), the folding enthalpy in data set [1] is -45.8 kcal/mol. In addition, in data set [2], the Tm was found to be 47.6 °C.
The matching figures for GATCTTTGCTAAGATC ((((((....)))))): -35.8 kcal/mol and 46 °C.
For GATCTTTTAAAAGATC ((((((....)))))), the folding enthalpy in data set [1] is -39.2 kcal/mol. Besides, the Tm in data set [2] came out at 45.9 °C.
The matching figures for GATCTTTTAAAGATC ((((((...)))))): -30.9 kcal/mol and 43.8 °C.
The matching figures for GATCTTTTACAAGATC ((((((....)))))): -31.9 kcal/mol and 42.8 °C.
The matching figures for GATCTTTTAGAAGATC ((((((....)))))): -41.8 kcal/mol and 44.4 °C.
Take GATCTTTTCTAAGATC ((((((....)))))): the folding enthalpy in data set [1] is -36.8 kcal/mol. The Tm in data set [2] is 45.2 °C.
The matching figures for GATGAACGAAAGTTAATC (((.(((....))).))): -23.7 kcal/mol and 38.6 °C.
The matching figures for GATGAACGAAAGTTATC (((.(((....)))))): -11.1 kcal/mol and 28.4 °C.
The matching figures for GATGAAGGAAACCTCATC (((((.(....).))))): -24.7 kcal/mol and 36.1 °C.
Regarding GATGACGAAAGTCAATC ((((((....))).))), in data set [1], the folding enthalpy was -16.2 kcal/mol. Also, the Tm in data set [2] was found to be 43.7 °C.
On to GATGACGGAAACATCATC (((((.(....).))))), for which the folding enthalpy in data set [1] is -31.2 kcal/mol. In data set [2], the Tm worked out at 34.8 °C.
The matching figures for GATGAGGAAACTCATC ((((((....)))))): -35 kcal/mol and 52.8 °C.
